Results reported in ChEMBL document CHEMBL4311941, “Development of Multifunctional Histone Deacetylase 6 Degraders with Potent Antimyeloma Activity” (J Med Chem, 2019).
Active and inactive are the calls of the source. No cut-off for these calls is given here.

Legend:
[1] = biological target: T1, Protein cereblon/Protein deacetylase HDAC6 (Homo sapiens, UniProt Q9UBN7+Q96SW2); test: Protac activity at CRBN/HDAC6 in human MM1S cells assessed as HDAC6 degradation at 10 to 100 nM measured after 6 hrs by Western blot analysis; type: cell-based
Target sequence in this assay (Q96SW2 whole entry, looked up): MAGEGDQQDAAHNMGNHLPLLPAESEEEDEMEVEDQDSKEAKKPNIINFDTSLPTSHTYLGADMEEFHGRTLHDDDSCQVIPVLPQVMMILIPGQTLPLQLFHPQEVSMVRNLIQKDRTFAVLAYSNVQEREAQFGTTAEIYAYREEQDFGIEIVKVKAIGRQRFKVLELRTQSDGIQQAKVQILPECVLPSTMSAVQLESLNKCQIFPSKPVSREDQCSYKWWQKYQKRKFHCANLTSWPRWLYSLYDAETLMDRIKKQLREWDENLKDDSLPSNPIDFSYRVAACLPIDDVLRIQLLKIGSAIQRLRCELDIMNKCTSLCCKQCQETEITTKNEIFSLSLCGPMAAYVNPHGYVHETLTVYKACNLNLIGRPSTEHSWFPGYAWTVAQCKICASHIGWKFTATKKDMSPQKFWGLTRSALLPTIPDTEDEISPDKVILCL
Target sequence in this assay (Q9UBN7 whole entry, looked up): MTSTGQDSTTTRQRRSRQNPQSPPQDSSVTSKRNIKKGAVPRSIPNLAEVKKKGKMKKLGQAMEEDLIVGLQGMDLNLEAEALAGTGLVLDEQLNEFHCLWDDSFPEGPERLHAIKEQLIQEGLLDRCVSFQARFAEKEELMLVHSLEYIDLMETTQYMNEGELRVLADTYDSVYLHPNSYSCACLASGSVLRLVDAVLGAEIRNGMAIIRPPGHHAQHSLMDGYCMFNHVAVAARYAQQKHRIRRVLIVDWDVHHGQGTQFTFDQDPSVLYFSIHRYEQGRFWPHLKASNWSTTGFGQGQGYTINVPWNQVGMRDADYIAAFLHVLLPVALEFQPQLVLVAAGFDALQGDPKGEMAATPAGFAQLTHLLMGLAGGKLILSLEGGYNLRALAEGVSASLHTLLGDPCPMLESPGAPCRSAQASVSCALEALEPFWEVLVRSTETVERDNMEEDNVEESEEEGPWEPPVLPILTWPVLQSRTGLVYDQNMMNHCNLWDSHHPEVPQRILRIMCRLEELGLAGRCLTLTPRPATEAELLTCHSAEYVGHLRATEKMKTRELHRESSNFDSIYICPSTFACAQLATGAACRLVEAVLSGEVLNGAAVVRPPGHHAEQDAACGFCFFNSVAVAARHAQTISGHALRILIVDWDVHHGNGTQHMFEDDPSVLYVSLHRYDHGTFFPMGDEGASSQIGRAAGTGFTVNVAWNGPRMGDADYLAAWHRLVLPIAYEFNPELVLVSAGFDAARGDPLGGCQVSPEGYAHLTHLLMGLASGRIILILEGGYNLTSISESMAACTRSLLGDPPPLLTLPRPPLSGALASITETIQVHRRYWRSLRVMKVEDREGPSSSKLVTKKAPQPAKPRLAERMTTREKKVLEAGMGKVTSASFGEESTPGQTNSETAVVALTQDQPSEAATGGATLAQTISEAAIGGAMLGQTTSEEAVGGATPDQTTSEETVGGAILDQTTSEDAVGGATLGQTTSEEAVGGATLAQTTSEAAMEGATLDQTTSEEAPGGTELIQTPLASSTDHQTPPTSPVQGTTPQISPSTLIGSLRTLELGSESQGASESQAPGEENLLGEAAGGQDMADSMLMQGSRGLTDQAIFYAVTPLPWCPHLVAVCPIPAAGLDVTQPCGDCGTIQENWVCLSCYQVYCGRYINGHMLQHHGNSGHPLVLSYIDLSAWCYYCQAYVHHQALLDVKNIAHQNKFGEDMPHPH

[2] = test system: MM1.S; test: Antiproliferative activity against human MM1S cells assessed as reduction in cell viability at 1 uM measured after 72 hrs by resazurin dye based assay; type: functional
[3] = biological target: T1, Protein cereblon/Protein deacetylase HDAC6; test: Protac activity at CRBN/HDAC6 in human MM1S cells assessed as HDAC6 degradation measured after 6 hrs by ELISA; type: cell-based
Outline: (§1)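 In-cell ELISA: MM1S cells (5 × 10^4 per well) seeded overnight, treated 6 h (dosed as 5× medium; 0.1 nM–1 μM or 10/100 nM). Fixed in 8% formaldehyde/TBS, permeabilized with 0.1% Triton X, peroxidase quenched with 1% H2O2, blocked in 5% BSA. Anti-HDAC6 rabbit mAb (1:1000, 2 h) then HRP secondary; TMB read as OD450 − OD570. Background wells lacked primary antibody. Signal normalized to Janus Green and to DMSO wells, n = 3. DC50/Dmax from three-parameter fit.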
Target sequence in this assay (Q9UBN7 whole entry): as the sequence (Q9UBN7 whole entry, looked up) above
Target sequence in this assay (Q96SW2 whole entry): as the sequence (Q96SW2 whole entry, looked up) above

[4] = biological target: T1, Protein cereblon/Protein deacetylase HDAC6; test: Protac activity at CRBN/HDAC6 in human MM1S cells assessed as HDAC6 degradation measured after 6 hrs by ELISA relative to control; type: cell-based; outline: as §1
Target sequence in this assay (Q96SW2 whole entry, looked up): as above
Target sequence in this assay (Q9UBN7 whole entry, looked up): as the sequence (Q9UBN7 whole entry, looked up) above

[5] = biological target: T1, Protein cereblon/Protein deacetylase HDAC6; test: Protac activity at CRBN/HDAC6 in human MM1S cells assessed as HDAC6 degradation at 100 nM measured after 6 hrs by Western blot analysis; type: cell-based
Target sequence in this assay (Q96SW2 whole entry, looked up): as the sequence (Q96SW2 whole entry, looked up) above
Target sequence in this assay (Q9UBN7 whole entry, looked up): as the sequence (Q9UBN7 whole entry, looked up) above

[6] = biological target: T1, Protein cereblon/Protein deacetylase HDAC6; test: Protac activity at CRBN/HDAC6 in human HepG2 cells assessed as HDAC6 degradation up to 1 uM incubated for 6 hrs by Western blot analysis; type: cell-based
Target sequence in this assay (Q96SW2 whole entry, looked up): as the sequence (Q96SW2 whole entry, looked up) above
Target sequence in this assay (Q9UBN7 whole entry, looked up): as the sequence (Q9UBN7 whole entry, looked up) above

[7] = test system: MM1.S; test: Antiproliferative activity against human MM1S cells assessed as reduction in cell viability measured after 72 hrs by resazurin dye based assay; type: functional
Outline: (§2)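 MM1S cells seeded at 1 × 10^4 per well, left overnight, then given compound or DMSO vehicle (added as 5× dosing medium) for 72 h at 37 °C, 5% CO2. Resazurin added (10× solution, 1 mg/mL), then incubated overnight at 37 °C. OD read at 570 and 600 nm. Viability is relative to vehicle, n = 3. Curves fitted as [inhibitor] vs response (three parameters); test range 0.3 nM–3 μM.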

[8] = test system: MM1.S; test: Antiproliferative activity against human MM1S cells assessed as reduction in cell viability measured after 72 hrs by resazurin dye based assay relative to control; type: functional; outline: as §2

Structure (SMILES) | Activity [1] | Activity [2] | other results
CCCCN(Cc1ccc(C(=O)NO)cc1)C(=O)Nc1ccc(OCCCCCn2cc(CNc3ccc4c(c3)C(=O)N(C3CCC(=O)NC3=O)C4=O)nn2)cc1 (configuration not stated) | Active | – | –
Nc1cccc2c1C(=O)N(C1CCC(=O)NC1=O)C2=O (configuration not stated) | – | Active | –
CCCCN(Cc1ccc(C(=O)NO)cc1)C(=O)Nc1ccc(OCCn2cc(CNc3cccc4c3C(=O)N(C3CCC(=O)NC3=O)C4=O)nn2)cc1 (configuration not stated) | – | – | DC50 [3]: 3.41 nM; %max [4]: 88%
CCCCN(Cc1ccc(C(=O)NO)cc1)C(=O)Nc1ccc(OCCCCCn2cc(CNc3cccc4c3C(=O)N(C3CCC(=O)N(C)C3=O)C4=O)nn2)cc1 (configuration not stated) | – | inactive | Activity [5]: inactive
CCCCN(Cc1ccc(C(=O)NO)cc1)C(=O)Nc1ccccc1 | – | inactive | –
CCCCN(Cc1ccc(C(=O)NO)cc1)C(=O)Nc1ccc(OCCCCn2cc(CCNc3cccc4c3C(=O)N(C3CCC(=O)NC3=O)C4=O)nn2)cc1 (configuration not stated) | Active | – | –
CCCCN(Cc1ccc(C(=O)OC)cc1)C(=O)Nc1ccc(OCCCCCn2cc(CNc3cccc4c3C(=O)N(C3CCC(=O)NC3=O)C4=O)nn2)cc1 (configuration not stated) | – | Active | EC50 [7]: 17.7 nM; Activity [5]: inactive; Imax [8]: 44%
CCCCN(Cc1ccc(C(=O)NO)cc1)C(=O)Nc1ccc(OCCn2cc(CCCNc3cccc4c3C(=O)N(C3CCC(=O)NC3=O)C4=O)nn2)cc1 (configuration not stated) | Active | – | DC50 [3]: 2.54 nM; %max [4]: 86.3%

Further lines, with some results ahead:

Activity [1] | Structure (SMILES) | Activity [2] | other results
Active | CCCCN(Cc1ccc(C(=O)NO)cc1)C(=O)Nc1ccc(OCCCn2cc(CCCNc3ccc4c(c3)C(=O)N(C3CCC(=O)NC3=O)C4=O)nn2)cc1 (configuration not stated) | – | –
Active | CCCCN(Cc1ccc(C(=O)NO)cc1)C(=O)Nc1ccc(OCCCCn2cc(CNc3ccc4c(c3)C(=O)N(C3CCC(=O)NC3=O)C4=O)nn2)cc1 (configuration not stated) | – | Activity [6]: Active
Active | O=C(CCCCCCC(=O)N/N=C/c1ccc(OCCOCCOCCn2cc(CNc3cccc4c3C(=O)N(C3CCC(=O)NC3=O)C4=O)nn2)cc1)NO (configuration not stated) | Active | DC50 [3]: 9.12 nM; %max [4]: 84.1%
